Consider five compounds from ChEMBL document CHEMBL3352307, “Bioactive anthraquinone derivatives from the mangrove-derived fungus Stemphylium sp. 33231” (J Nat Prod, 2014).

The nature of assay [1]: Cytotoxic activity against mouse B16F10 cells by MTT assay. It is filed as functional, cell-based. The following applies: B16-F10. The gist of the method:
(§1)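 MTT viability read-out on mouse melanoma B16F10 and human lung adenocarcinoma A549 lines, with epirubicin as positive control. Activity is given as IC50.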
On the technique in general: Formazan colour is commonly taken as a measure of viable cells.

The test system of a further assay is A549. Put plainly: Cytotoxic activity against human A549 cells by MTT assay. In kind it is functional, cell-based. The gist of the method:
as §1

The test system of another assay is Kocuria rhizophila. Kind of assay: Antimicrobial activity against Kocuria rhizophila ATCC 9341 by broth dilution assay. In kind it is functional. Summed up: (§2)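 Conventional broth dilution run on the seven terrestrial pathogenic bacterial strains, with ciprofloxacin as positive control.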
In another assay the test system is Staphylococcus. Put plainly: Antimicrobial activity against Staphylococcus albus ATCC 8799 by broth dilution assay. In kind it is functional. Summed up:
as §2
Background: In broth dilution the organism is exposed to a series of concentrations in liquid medium.

The next assay deals with Staphylococcus aureus. Kind of assay: Antimicrobial activity against Staphylococcus aureus ATCC 6538 by broth dilution assay. In kind it is functional. Summed up: as §2
In another assay the test system is Bacillus subtilis. Kind of assay: Antimicrobial activity against Bacillus subtilis ATCC 6633 by broth dilution assay. In kind it is functional. The gist of the method:
as §2

Another assay has as its system Bacillus cereus. Put plainly: Antimicrobial activity against Bacillus cereus ATCC 14579 by broth dilution assay. In kind it is functional. The gist of the method: as §2
The next assay relates to Micrococcus. Put plainly: Antimicrobial activity against Micrococcus tetragenus ATCC 13623 by broth dilution assay. It is filed as functional. Summed up: as §2
For a further assay, the system named is Escherichia coli. Put plainly: Antimicrobial activity against Escherichia coli ATCC 25922 by broth dilution assay. It is filed as functional. Summed up: as §2
Where [2] appears, read: Kocuria rhizophila, ATCC 9341, read-out: MIC.
[3] abbreviates: Staphylococcus, ATCC 8799, read-out: MIC.
Setting [4] is: Staphylococcus aureus, ATCC 6538, read-out: MIC.
[5] abbreviates: Bacillus subtilis, ATCC 6633, read-out: MIC.
Where [6] appears, read: Bacillus cereus, ATCC 14579, read-out: MIC.
Setting [7] is: Micrococcus, ATCC 13623, read-out: MIC.
Where [8] appears, read: Escherichia coli, ATCC 25922, read-out: MIC.

Converted amounts (≈) assume the structure as drawn. Bounds are passed on as bounds.

Take `COc1cc(O)c2c(c1)C(=O)c1cc(C)c(OS(=O)(=O)O)cc1C2=O`: the IC50 (in assay [1]; in the assay on A549) was above 10 µM each time. The MIC in the assay with Kocuria rhizophila (setting [2]), in the assay on Staphylococcus (setting [3]), in the assay on Staphylococcus aureus (setting [4]), in the assay with Bacillus subtilis (setting [5]), in the assay with Bacillus cereus (setting [6]) and with Micrococcus (setting [7]) was above 10 µM each time. Besides, the MIC in the assay on Escherichia coli (setting [8]) was above 10 µM.

Consider `COc1cc(O)c2c(c1)C(=O)c1cc(C)c(O)cc1C2=O` [MACROSPORIN], for which the IC50 (in assay [1]; in the assay on A549) was above 10 µM throughout. The MIC was above 10 µM in the assay with Kocuria rhizophila (setting [2]); above 10 µM in the assay on Staphylococcus (setting [3]); 9.2 µM (≈ 2.62 µg/mL) with Staphylococcus aureus (setting [4]); above 10 µM in the assay with Bacillus subtilis (setting [5]); above 10 µM in the assay with Bacillus cereus (setting [6]); 4.6 µM (≈ 1.31 µg/mL) in the assay with Micrococcus (setting [7]). In addition, the MIC with Escherichia coli (setting [8]) amounted to 4.6 µM (≈ 1.31 µg/mL).

`COc1cc(O)c2c(c1)C(=O)C1=C(C[C@@H](OC(C)=O)[C@@](C)(O)C1)C2=O`: the IC50 (in assay [1]; in the assay with A549) was above 10 µM each time. In addition, the MIC with Kocuria rhizophila (setting [2]) is above 10 µM; with Staphylococcus (setting [3]), 3.9 µM (≈ 1.35 µg/mL); in the assay with Staphylococcus aureus (setting [4]), 3.9 µM (≈ 1.35 µg/mL); in the assay with Bacillus subtilis (setting [5]), 3.9 µM (≈ 1.35 µg/mL); with Bacillus cereus (setting [6]), above 10 µM; in the assay on Micrococcus (setting [7]) it was 7.8 µM (≈ 2.7 µg/mL). The MIC in the assay on Escherichia coli (setting [8]) is 3.9 µM (≈ 1.35 µg/mL).

In the case of `COc1cc(O)c2c(c1)C(=O)c1cc(C)c(O)c(-c3c(O)c(C)cc4c3C(=O)c3c(O)cc(OC)cc3C4=O)c1C2=O`, the IC50 (in assay [1]; with A549) was above 10 µM in each case. Also, the MIC was above 10 µM in the assay on Kocuria rhizophila (setting [2]); above 10 µM with Staphylococcus (setting [3]); above 10 µM in the assay on Staphylococcus aureus (setting [4]); above 10 µM with Bacillus subtilis (setting [5]); 8.1 µM (≈ 4.59 µg/mL) with Bacillus cereus (setting [6]); above 10 µM with Micrococcus (setting [7]). The MIC with Escherichia coli (setting [8]) was above 10 µM.

In the case of `COc1cc(O)c2c(c1-c1c(OC)cc(O)c3c1C(=O)c1cc(C)c(O)cc1C3=O)C(=O)C1=C(C2=O)[C@H](O)[C@@H](O)[C@@](C)(O)[C@@H]1O` (single isomer, unassigned; atropisomer 2) [ALTERPORRIOL A/B], the IC50 (in [1]; in the assay on A549) was above 10 µM in each case. Also, the MIC in the assay with Kocuria rhizophila, in the assay on Staphylococcus, with Staphylococcus aureus, in the assay on Bacillus subtilis, against Bacillus cereus and against Micrococcus was above 10 µM each time. In addition, the MIC in the assay on Escherichia coli was above 10 µM.

The IC50 is the concentration that inhibits the measured activity by half. A high value points to lower potency. In general, MIC refers to the smallest concentration in the dilution series that meets the test's criterion for growth inhibition.
